Measured values published in ChEMBL document CHEMBL1122395, “Tetracyclic chromophoric analogues of actinomycin D: synthesis, structure elucidation and interconvertibility from one form to another, antitumor activity, and structure-activity relationships” (1983).
≈ marks a conversion by molar mass, not a printed value.

Legend:
[1] = system: P388; assay: Median survival time observed in P-388 cells infected male CDF1 hybrid mice after intraperitoneal administration at 1200 ug/kg optimal dose; type: functional, Mus musculus
Summary of the method: (§1)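 Male CDF1 mice, seven per group, given 10^6 P388 cells ip on day 0. Drugs were given ip in 10% Me2SO-saline on days 1, 5 and 9, with solutions kept at 0-4 °C, protected from light and checked for homogeneity by HPLC. A range of doses was run and the optimal nontoxic dose reported. Read-outs were median survival time, percent increase in life span, and cures (over-60-day survivors, average of two experiments).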

[2] = system: P388; assay: Percent increase in life span observed in P-388 cells infected male CDF1 hybrid mice after intraperitoneal administration at 1200 ug/kg optimal dose; type: functional, Mus musculus; summary of the method: as §1
[3] = organism: Mus musculus; assay: Male CDF1 hybrid treated mice out of seven which survived over 60 days after the treatment.; type: functional; summary of the method: as §1
[4] = system: CCRF-CEM; assay: Growth inhibitory activity against human lymphoblastic leukemia cells(CCRF-CEM); type: functional; conditions: read-out: ID50 (the source's name)
Summary of the method: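 Log-phase human lymphoblastic leukemia CCRF-CEM cells grown in suspension culture. Compounds dissolved in Me2SO, final growth medium contained 5% Me2SO. Test solutions kept at 0-4 °C, protected from light, homogeneity checked by HPLC before testing. ID50 reported in ng/mL.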

[5] = system: P388; assay: Median survival time observed in P-388 cells infected male CDF1 hybrid mice after intraperitoneal administration at 600 ug/kg optimal dose; type: functional, Mus musculus; summary of the method: as §1
[6] = system: P388; assay: Percent increase in life span observed in P-388 cells infected male CDF1 hybrid mice after intraperitoneal administration at 600 ug/kg optimal dose; type: functional, Mus musculus; summary of the method: as §1
[7] = system: P388; assay: Percent increase in life span observed in P-388 cells infected male CDF1 hybrid mice after intraperitoneal administration at 1800 ug/kg optimal dose; type: functional, Mus musculus; summary of the method: as §1
[8] = system: P388; assay: Median survival time observed in P-388 cells infected male CDF1 hybrid mice after intraperitoneal administration at 1800 ug/kg optimal dose; type: functional, Mus musculus; summary of the method: as §1
[9] = system: P388; assay: Median survival time observed in P-388 cells infected male CDF1 hybrid mice after intraperitoneal administration at 900 ug/kg optimal dose; type: functional, Mus musculus; summary of the method: as §1
[10] = system: P388; assay: Percent increase in life span observed in P-388 cells infected male CDF1 hybrid mice after intraperitoneal administration at 900 ug/kg optimal dose; type: functional, Mus musculus; summary of the method: as §1
[11] = system: Nucleic Acid; assay: Melting temperature of DNA-drug complex minus melting temperature of purified calf-thymus DNA; type: functional; conditions: Bos taurus
Summary of the method: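 Calf-thymus DNA, purified. ΔTm is the Tm of the DNA-drug complex minus the Tm of DNA alone. Medium was 0.01 M phosphate buffer, pH 7.0, with EDTA.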

Q: How did the MST [1] turn out when `Cc1ccc(C(=O)N[C@@H]2C(=O)N[C@H](C(C)C)C(=O)N3CCC[C@H]3C(=O)N(C)CC(=O)N(C)[C@@H](C(C)C)C(=O)O[C@@H]2C)c2c1Oc1c(c(C(=O)N[C@@H]3C(=O)N[C@H](C(C)C)C(=O)N4CCC[C@H]4C(=O)N(C)CC(=O)N(C)[C@@H](C(C)C)C(=O)O[C@@H]3C)c3nc(-c4ccccc4Cl)c(=O)oc3c1C)N2` was run?
A: 30 days

Q: And the ILS [2]?
A: 172%

Q: And the Cures [3]?
A: 1

Q: What about the IC50 [4] of the same compound?
A: 1.8 µg/mL (≈ 1.28 µM)

Q: For `Cc1ccc(C(=O)N[C@@H]2C(=O)N[C@H](C(C)C)C(=O)N3CCC[C@H]3C(=O)N(C)CC(=O)N(C)[C@@H](C(C)C)C(=O)O[C@@H]2C)c2c1Oc1c(c(C(=O)N[C@@H]3C(=O)N[C@H](C(C)C)C(=O)N4CCC[C@H]4C(=O)N(C)CC(=O)N(C)[C@@H](C(C)C)C(=O)O[C@@H]3C)c3nc(-c4ccc(Cl)cc4)c(=O)oc3c1C)N2`, which MST [5] is on record?
A: 29 days

Q: What about the Cures [3] of the same compound?
A: 0

Q: And the IC50 [4]?
A: 1.6 µg/mL (≈ 1.14 µM)

Q: What about the ILS [6] of the same compound?
A: 164%

Q: What does the source list for `Cc1ccc(C(=O)N[C@@H]2C(=O)N[C@H](C(C)C)C(=O)N3CCC[C@H]3C(=O)N(C)CC(=O)N(C)[C@@H](C(C)C)C(=O)O[C@@H]2C)c2c1Oc1c(c(C(=O)N[C@@H]3C(=O)N[C@H](C(C)C)C(=O)N4CCC[C@H]4C(=O)N(C)CC(=O)N(C)[C@@H](C(C)C)C(=O)O[C@@H]3C)c3nc(-c4ccc5ccccc5c4)c(=O)oc3c1C)N2`?
A: MST [1]: 26 days; ILS [2]: 136%; Cures [3]: 0; IC50 [4]: 1 µg/mL (≈ 0.703 µM)

Q: With `Cc1ccc(C(=O)N[C@@H]2C(=O)N[C@H](C(C)C)C(=O)N3CCC[C@H]3C(=O)N(C)CC(=O)N(C)[C@@H](C(C)C)C(=O)O[C@@H]2C)c2c1Oc1c(c(C(=O)N[C@@H]3C(=O)N[C@H](C(C)C)C(=O)N4CCC[C@H]4C(=O)N(C)CC(=O)N(C)[C@@H](C(C)C)C(=O)O[C@@H]3C)c3nc(-c4c(F)c(F)c(F)c(F)c4F)oc3c1C)N2` as the compound, how does the ILS [7] read?
A: 72%

Q: What about the MST [8] of the same compound?
A: 19 days

Q: What about the Cures [3] of the same compound?
A: 0

Q: And the IC50 [4]?
A: 12.5 µg/mL (≈ 8.72 µM)

Q: Which MST [1] does the source give for `CCCCCCc1nc2c(C(=O)N[C@@H]3C(=O)N[C@H](C(C)C)C(=O)N4CCC[C@H]4C(=O)N(C)CC(=O)N(C)[C@@H](C(C)C)C(=O)O[C@@H]3C)c3c(c(C)c2oc1=O)Oc1c(C)ccc(C(=O)N[C@@H]2C(=O)N[C@H](C(C)C)C(=O)N4CCC[C@H]4C(=O)N(C)CC(=O)N(C)[C@@H](C(C)C)C(=O)O[C@@H]2C)c1N3` here?
A: 25 days

Q: And the ILS [2]?
A: 127%

Q: What about the Cures [3] of the same compound?
A: 0

Q: What about the IC50 [4] of the same compound?
A: 2.08 µg/mL (≈ 1.51 µM)

Q: `Cc1ccc(C(=O)N[C@@H]2C(=O)N[C@H](C(C)C)C(=O)N3CCC[C@H]3C(=O)N(C)CC(=O)N(C)[C@@H](C(C)C)C(=O)O[C@@H]2C)c2c1Oc1c(c(C(=O)N[C@@H]3C(=O)N[C@H](C(C)C)C(=O)N4CCC[C@H]4C(=O)N(C)CC(=O)N(C)[C@@H](C(C)C)C(=O)O[C@@H]3C)c3nc(-c4c(F)c(F)c(F)c(F)c4F)c(=O)oc3c1C)N2` was tested. Which ILS [7] did it give?
A: 186%

Q: What about the MST [8] of the same compound?
A: 31.5 days

Q: What about the Cures [3] of the same compound?
A: 1

Q: And the IC50 [4]?
A: 0.64 µg/mL (≈ 0.438 µM)

Q: Which MST [9] does the source give for `Cc1ccc(C(=O)N[C@@H]2C(=O)N[C@H](C(C)C)C(=O)N3CCC[C@H]3C(=O)N(C)CC(=O)N(C)[C@@H](C(C)C)C(=O)O[C@@H]2C)c2c1Oc1c(c(C(=O)N[C@@H]3C(=O)N[C@H](C(C)C)C(=O)N4CCC[C@H]4C(=O)N(C)CC(=O)N(C)[C@@H](C(C)C)C(=O)O[C@@H]3C)c3nc(-c4ccccc4)oc3c1C)N2` here?
A: 23 days

Q: And the ILS [10]?
A: 109%

Q: What about the Cures [3] of the same compound?
A: 0

Q: And the IC50 [4]?
A: 9 µg/mL (≈ 6.7 µM)

Q: With `Cc1ccc(C(=O)N[C@@H]2C(=O)N[C@H](C(C)C)C(=O)N3CCC[C@H]3C(=O)N(C)CC(=O)N(C)[C@@H](C(C)C)C(=O)O[C@@H]2C)c2c1Oc1c(c(C(=O)N[C@@H]3C(=O)N[C@H](C(C)C)C(=O)N4CCC[C@H]4C(=O)N(C)CC(=O)N(C)[C@@H](C(C)C)C(=O)O[C@@H]3C)c3nc(-c4ccccc4)c(=O)oc3c1C)N2` as the compound, how does the MST [5] read?
A: 45 days

Q: And the Cures [3]?
A: 2

Q: And the IC50 [4]?
A: 0.44 µg/mL (≈ 0.321 µM)

Q: What about the ILS [6] of the same compound?
A: 309%

Q: How did the ΔTm [11] turn out when `Cc1nc2c(C(=O)N[C@H]3C(=O)N[C@H](C(C)C)C(=O)N4CCC[C@H]4C(=O)N(C)CC(=O)N(C)[C@@H](C(C)C)C(=O)O[C@H]3C)c3nc4c(C(=O)N[C@@H]5C(=O)N[C@H](C(C)C)C(=O)N6CCC[C@H]6C(=O)N(C)CC(=O)N(C)[C@@H](C(C)C)C(=O)O[C@@H]5C)cc(=O)c(C)c-4oc3c(C)c2o1` was run?
A: 1 °C
